According to ChEMBL document CHEMBL1147762, “A new chemical tool for exploring the physiological function of the PDE2 isozyme” (Bioorg Med Chem Lett, 2006):

Key:
[1] = molecular target: 3',5'-cyclic-AMP phosphodiesterase 4A (Homo sapiens, UniProt P27815); assay: Inhibitory activity against PDE4A by scintillation proximity assay
Procedure, shortened: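 Phosphodiesterase inhibition run as a scintillation proximity assay, with enzyme at a concentration in the linear range. Final substrate was 1 µM, below one-third of the enzyme K_M, so that IC50 approximates Ki. Values are means of n experiments with standard deviation.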

[2] = molecular target: 3',5'-cyclic-AMP phosphodiesterase 4D (Homo sapiens, UniProt Q08499); assay: Inhibitory activity against PDE4D by scintillation proximity assay
Procedure, shortened: (§1)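 Scintillation proximity assay for phosphodiesterase inhibition. Enzyme is used at a concentration within the linear range, and its KM was measured. Final substrate concentration is 1 µM, below one-third of KM, so IC50 approximates Ki. Results are means of n experiments with standard deviation.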

[3] = molecular target: High affinity cAMP-specific and IBMX-insensitive 3',5'-cyclic phosphodiesterase 8A (Homo sapiens, UniProt O60658); assay: Inhibitory activity against PDE8A by scintillation proximity assay; procedure, shortened: as §1
[4] = molecular target: High affinity cAMP-specific and IBMX-insensitive 3',5'-cyclic phosphodiesterase 8B (Homo sapiens, UniProt O95263); assay: Inhibitory activity against PDE8B by scintillation proximity assay; procedure, shortened: as §1
Sequence of High affinity cAMP-specific and IBMX-insensitive 3',5'-cyclic phosphodiesterase 8B (O95263 whole entry): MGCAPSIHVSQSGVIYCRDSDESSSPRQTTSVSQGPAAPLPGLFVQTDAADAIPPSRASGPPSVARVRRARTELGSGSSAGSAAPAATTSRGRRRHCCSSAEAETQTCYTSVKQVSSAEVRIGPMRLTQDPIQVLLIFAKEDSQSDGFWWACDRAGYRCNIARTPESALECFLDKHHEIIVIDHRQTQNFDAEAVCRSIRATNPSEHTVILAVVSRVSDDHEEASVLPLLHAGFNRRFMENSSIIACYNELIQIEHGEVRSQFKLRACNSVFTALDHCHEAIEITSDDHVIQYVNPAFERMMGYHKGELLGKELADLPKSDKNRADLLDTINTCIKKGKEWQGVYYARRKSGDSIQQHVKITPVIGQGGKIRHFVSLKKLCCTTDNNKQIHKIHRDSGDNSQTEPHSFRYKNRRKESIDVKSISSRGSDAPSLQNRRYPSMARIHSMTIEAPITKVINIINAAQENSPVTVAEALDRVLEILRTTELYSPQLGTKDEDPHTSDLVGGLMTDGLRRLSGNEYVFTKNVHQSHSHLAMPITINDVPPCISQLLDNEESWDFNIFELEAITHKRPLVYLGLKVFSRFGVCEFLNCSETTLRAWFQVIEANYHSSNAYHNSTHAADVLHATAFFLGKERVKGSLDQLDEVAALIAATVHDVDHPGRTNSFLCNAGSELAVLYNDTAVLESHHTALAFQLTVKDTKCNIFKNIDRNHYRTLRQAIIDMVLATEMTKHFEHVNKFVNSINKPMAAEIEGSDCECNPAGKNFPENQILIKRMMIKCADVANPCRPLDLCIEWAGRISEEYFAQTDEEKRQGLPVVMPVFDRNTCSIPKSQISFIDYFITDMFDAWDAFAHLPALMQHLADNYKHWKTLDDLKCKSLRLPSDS

[5] = molecular target: High affinity cGMP-specific 3',5'-cyclic phosphodiesterase 9A (Homo sapiens, UniProt O76083); assay: Inhibitory activity against PDE9 by scintillation proximity assay; procedure, shortened: as §1
Sequence of High affinity cGMP-specific 3',5'-cyclic phosphodiesterase 9A (O76083 whole entry): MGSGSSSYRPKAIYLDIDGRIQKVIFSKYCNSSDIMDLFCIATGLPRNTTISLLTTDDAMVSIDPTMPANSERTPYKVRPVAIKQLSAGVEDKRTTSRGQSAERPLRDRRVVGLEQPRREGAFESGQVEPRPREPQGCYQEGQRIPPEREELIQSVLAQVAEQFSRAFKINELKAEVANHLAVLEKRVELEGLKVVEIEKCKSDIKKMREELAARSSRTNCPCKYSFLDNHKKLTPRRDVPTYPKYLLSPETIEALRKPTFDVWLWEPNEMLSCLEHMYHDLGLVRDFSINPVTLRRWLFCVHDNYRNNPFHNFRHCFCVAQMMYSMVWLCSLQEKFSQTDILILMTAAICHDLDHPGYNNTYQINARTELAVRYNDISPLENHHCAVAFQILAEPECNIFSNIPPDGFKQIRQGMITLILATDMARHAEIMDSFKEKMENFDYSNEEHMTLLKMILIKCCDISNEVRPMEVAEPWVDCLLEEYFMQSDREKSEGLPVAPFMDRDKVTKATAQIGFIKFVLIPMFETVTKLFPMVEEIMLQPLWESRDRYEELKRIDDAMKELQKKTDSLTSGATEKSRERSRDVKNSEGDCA

[6] = molecular target: Dual 3',5'-cyclic-AMP and -GMP phosphodiesterase 11A (Homo sapiens, UniProt Q9HCR9); assay: Inhibitory activity against PDE11 by scintillation proximity assay
Procedure, shortened: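 Phosphodiesterase inhibition run as a scintillation proximity assay, with enzyme at a concentration in the linear range. Values are means of n experiments with standard deviation.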

[7] = molecular target: Adrenergic receptor alpha-2 (Homo sapiens) (UniProt P08913+P18825+P18089); assay: Percentage binding to adrenergic alpha-2 receptor at 10 uM; type: protein assay
[8] = molecular target: Beta-2 adrenergic receptor (Homo sapiens) (UniProt P07550); assay: Percentage binding to adrenergic beta-2 receptor at 10 uM
[9] = molecular target: Delta-type opioid receptor (Homo sapiens) (UniProt P41143); assay: Percentage binding to opioid delta at 10 uM
[10] = molecular target: Serine/threonine-protein kinase Chk1 (Homo sapiens) (UniProt O14757); assay: Inhibition of CHK1 at 10 uM
[11] = molecular target: Tyrosine-protein kinase Lck (Homo sapiens) (UniProt P06239); assay: Inhibition of LCK at 10 uM
[12] = molecular target: Type-2 angiotensin II receptor (Homo sapiens) (UniProt P50052); assay: Percentage binding to angiotensin II type 2 receptor at 10 uM
Sequence of Type-2 angiotensin II receptor (Homo sapiens) (P50052 whole entry): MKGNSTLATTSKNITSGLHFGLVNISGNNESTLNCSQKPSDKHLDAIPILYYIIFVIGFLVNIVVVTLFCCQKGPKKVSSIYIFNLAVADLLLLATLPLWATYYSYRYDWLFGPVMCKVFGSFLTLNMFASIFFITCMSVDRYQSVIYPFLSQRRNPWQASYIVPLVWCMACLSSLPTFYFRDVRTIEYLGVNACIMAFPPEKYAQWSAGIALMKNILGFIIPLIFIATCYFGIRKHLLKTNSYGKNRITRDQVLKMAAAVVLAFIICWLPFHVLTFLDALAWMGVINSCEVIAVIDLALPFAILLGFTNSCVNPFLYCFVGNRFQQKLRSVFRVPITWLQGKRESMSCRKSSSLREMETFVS

[13] = molecular target: D(3) dopamine receptor (Homo sapiens) (UniProt P35462); assay: Percentage binding to dopamine D3 at 10 uM
Sequence of D(3) dopamine receptor (Homo sapiens) (P35462 whole entry): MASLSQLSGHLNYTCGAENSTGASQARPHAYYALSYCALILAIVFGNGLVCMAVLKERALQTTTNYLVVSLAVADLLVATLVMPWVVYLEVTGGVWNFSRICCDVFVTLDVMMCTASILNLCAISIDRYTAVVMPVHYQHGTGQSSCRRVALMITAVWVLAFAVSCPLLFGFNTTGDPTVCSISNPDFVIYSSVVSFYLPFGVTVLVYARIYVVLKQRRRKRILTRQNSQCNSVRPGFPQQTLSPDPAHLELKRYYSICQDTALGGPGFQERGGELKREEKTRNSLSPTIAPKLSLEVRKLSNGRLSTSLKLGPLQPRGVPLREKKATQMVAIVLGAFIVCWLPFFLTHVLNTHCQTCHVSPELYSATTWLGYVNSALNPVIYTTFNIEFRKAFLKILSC

[14] = Activity against GABA uptake at 10 uM
Procedure, shortened: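 Single-concentration screen within a panel of 54 receptors and ion channels, measuring binding or interaction at each target.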

[15] = molecular target: Glutamate [NMDA] receptor (Homo sapiens) (UniProt Q05586+Q12879+Q13224+O15399+O60391+Q14957+Q8TCU5); assay: Percentage binding to NMDA at 10 uM; type: protein-complex assay
[16] = molecular target: Histamine H3 receptor (Homo sapiens) (UniProt Q9Y5N1); assay: Percentage binding to histamine H3 at 10 uM
Sequence of Histamine H3 receptor (Homo sapiens) (Q9Y5N1 whole entry): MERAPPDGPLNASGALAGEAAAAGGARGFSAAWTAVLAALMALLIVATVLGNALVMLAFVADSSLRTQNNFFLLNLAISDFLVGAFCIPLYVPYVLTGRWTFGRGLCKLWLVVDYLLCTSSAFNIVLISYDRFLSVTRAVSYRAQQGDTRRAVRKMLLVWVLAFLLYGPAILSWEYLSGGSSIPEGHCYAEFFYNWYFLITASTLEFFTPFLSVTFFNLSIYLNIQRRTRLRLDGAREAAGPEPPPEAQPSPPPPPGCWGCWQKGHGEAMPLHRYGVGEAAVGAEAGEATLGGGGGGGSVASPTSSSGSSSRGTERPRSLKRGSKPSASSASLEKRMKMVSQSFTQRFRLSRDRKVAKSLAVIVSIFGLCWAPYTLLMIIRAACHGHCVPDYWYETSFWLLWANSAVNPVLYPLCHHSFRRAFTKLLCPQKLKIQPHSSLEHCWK

[17] = molecular target: Muscarinic acetylcholine receptor M3 (Homo sapiens) (UniProt P20309); assay: Percentage binding to muscarinic M3 at 10 uM
Sequence of Muscarinic acetylcholine receptor M3 (Homo sapiens) (P20309 whole entry, looked up): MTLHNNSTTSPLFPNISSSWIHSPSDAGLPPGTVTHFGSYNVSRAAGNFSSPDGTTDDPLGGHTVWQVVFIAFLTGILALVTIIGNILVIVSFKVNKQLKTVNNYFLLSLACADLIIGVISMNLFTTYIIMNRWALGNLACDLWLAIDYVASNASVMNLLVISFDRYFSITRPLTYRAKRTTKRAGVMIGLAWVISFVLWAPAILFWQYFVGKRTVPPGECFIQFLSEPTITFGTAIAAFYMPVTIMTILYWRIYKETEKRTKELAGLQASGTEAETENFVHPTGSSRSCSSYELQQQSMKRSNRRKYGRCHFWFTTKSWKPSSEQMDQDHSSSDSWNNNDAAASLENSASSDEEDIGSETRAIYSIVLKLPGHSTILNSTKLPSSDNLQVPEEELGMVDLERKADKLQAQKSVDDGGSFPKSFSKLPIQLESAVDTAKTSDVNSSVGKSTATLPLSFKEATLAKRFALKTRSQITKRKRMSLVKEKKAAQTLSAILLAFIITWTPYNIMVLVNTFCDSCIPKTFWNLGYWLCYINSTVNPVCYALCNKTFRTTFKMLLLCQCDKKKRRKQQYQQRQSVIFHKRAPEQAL

[18] = molecular target: Glucocorticoid receptor (Homo sapiens) (UniProt P04150); assay: Percentage binding to glucocorticord receptor at 10 uM
[19] = molecular target: Vasopressin V2 receptor (Homo sapiens) (UniProt P30518); assay: Percentage binding to vasopressin V2 at 10 uM
Sequence of Vasopressin V2 receptor (Homo sapiens) (P30518 whole entry): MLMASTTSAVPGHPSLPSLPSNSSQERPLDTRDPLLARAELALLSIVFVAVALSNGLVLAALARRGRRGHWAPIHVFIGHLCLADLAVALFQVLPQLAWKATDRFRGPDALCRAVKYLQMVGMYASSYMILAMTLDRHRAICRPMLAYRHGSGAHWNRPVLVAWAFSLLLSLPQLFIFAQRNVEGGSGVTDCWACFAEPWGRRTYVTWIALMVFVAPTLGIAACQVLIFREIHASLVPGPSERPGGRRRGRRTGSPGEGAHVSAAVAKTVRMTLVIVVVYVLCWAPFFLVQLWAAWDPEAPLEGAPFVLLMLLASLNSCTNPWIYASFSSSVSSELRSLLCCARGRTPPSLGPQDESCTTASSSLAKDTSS

[20] = molecular target: Mitogen-activated protein kinase 1 (Homo sapiens) (UniProt P28482); assay: Inhibition of MAPK2 at 10 uM
[21] = molecular target: Mitogen-activated protein kinase 11 (Homo sapiens) (UniProt Q15759); assay: Inhibition of SAPK2b at 10 uM
Sequence of Mitogen-activated protein kinase 11 (Homo sapiens) (Q15759 whole entry): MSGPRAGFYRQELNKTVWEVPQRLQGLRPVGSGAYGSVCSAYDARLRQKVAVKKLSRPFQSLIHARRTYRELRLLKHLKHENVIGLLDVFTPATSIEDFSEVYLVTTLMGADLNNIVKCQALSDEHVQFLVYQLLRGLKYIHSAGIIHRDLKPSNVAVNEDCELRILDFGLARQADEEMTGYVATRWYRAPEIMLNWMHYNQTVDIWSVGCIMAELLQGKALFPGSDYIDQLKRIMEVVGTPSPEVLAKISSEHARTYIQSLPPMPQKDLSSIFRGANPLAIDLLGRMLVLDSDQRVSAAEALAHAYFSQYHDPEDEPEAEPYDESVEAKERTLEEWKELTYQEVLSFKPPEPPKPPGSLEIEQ

[22] = Basolateral Caco-2 cell membrane permeability; type: ADME, cell-based; settings: human
[23] = Volume of distribution in rat; type: ADME, organism-based; settings: Sprague-Dawley, in vivo, read-out: Vdss

Sequence of 3',5'-cyclic-AMP phosphodiesterase 4A (P27815 whole entry): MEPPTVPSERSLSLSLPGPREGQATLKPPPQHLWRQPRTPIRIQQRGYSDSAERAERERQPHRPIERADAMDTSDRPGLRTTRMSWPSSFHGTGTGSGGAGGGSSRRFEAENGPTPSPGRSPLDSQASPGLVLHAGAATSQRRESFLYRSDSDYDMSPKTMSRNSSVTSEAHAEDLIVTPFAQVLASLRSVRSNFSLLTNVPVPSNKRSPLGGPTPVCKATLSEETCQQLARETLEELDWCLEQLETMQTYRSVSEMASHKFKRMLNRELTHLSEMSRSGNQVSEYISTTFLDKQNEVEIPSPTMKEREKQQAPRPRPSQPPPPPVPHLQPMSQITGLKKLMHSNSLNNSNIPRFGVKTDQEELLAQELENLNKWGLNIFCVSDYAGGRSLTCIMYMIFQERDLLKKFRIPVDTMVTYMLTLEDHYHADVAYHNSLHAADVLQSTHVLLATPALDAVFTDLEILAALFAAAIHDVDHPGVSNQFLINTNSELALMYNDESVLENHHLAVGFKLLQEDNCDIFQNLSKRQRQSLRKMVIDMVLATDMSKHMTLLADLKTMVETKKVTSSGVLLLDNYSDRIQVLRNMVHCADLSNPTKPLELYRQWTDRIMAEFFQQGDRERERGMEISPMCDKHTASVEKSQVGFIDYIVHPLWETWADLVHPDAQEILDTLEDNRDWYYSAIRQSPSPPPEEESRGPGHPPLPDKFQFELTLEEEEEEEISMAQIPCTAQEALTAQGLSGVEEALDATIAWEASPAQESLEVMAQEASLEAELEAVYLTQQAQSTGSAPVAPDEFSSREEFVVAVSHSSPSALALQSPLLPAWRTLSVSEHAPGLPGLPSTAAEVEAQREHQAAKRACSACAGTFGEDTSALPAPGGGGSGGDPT

IC50 [1]: > 16 µM | IC50 [2]: > 16 µM | IC50 [3]: > 16 µM | IC50 [4]: > 16 µM | IC50 [5]: > 16 µM | IC50 [6]: 11.6 µM | Activity [7]: 16% | Activity [8]: 12% | Activity [9]: 3% | inhibition [10]: 0% | inhibition [11]: 5% | Activity [12]: 4% | Activity [13]: 0% | Activity [14]: 8% | Activity [15]: 7% | Activity [16]: 0% | Activity [17]: 0% | Activity [18]: 0% | Activity [19]: 13% | inhibition [20]: 12% | inhibition [21]: 5% | Papp [22]: 32 ×10⁻⁶ cm/s | Vd [23]: 0.1 L/kg
SMILES: CN1C(=O)C(C(=O)Nc2nncs2)c2cc3occc3cc21 (stereo not drawn)
